Results taken from ChEMBL document CHEMBL1155814, “Structure-activity correlations for beta-phenethylamines at human trace amine receptor 1” (Bioorg Med Chem, 2008).
Calls of active or inactive are those of the source.

Columns and labels:
Format in all cases: functional, cell-based
[1] = target: T1, Trace amine-associated receptor 1 (Homo sapiens, UniProt Q96RJ0); assay: (§1) Agonist activity at human trace amine associated receptor 1 expressed in RD-HGA16 CHO-K1 cells coexpressed with Galpha16 protein assessed as internal calcium mobilization by calcium 3 assay
T1 sequence (Q96RJ0 whole entry): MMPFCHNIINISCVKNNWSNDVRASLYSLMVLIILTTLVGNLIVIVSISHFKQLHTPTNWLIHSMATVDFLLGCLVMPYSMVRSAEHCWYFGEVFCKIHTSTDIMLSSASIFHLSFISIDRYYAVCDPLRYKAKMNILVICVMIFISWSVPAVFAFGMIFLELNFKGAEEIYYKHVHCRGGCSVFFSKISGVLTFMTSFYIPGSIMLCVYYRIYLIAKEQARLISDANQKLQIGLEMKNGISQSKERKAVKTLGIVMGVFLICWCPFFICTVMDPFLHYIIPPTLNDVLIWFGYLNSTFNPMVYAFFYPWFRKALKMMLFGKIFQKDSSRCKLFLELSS
Outline: (§2)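 Unmodified human TAAR1 stably expressed in CHO cells carrying Galpha16 (RD-HGA16). Cells seeded at 30,000/well in HAM's F-12 with 10% FBS, 400 ug/mL hygromycin and 400 µg/mL geneticin, overnight at 37 °C, 5% CO2. Loaded 1 h at 37 °C with Calcium 3 dye at 1/3 kit strength. Basal signal recorded 13 sec before compound addition. Compounds tested at 7–8 concentrations in duplicate. A six-point β-PEA curve was run on each plate.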

[2] = target: T2, Trace amine-associated receptor 1 (Homo sapiens) (UniProt Q96RJ0); assay: Agonist activity at human trace amine associated receptor 1 expressed in RD-HGA16 CHO-K1 cells coexpressed with Galpha16 protein assessed as internal calcium mobilization by calcium 3 assay relative to 2-phenylethanamine
T2 sequence (whole entry): T1 sequence (Q96RJ0 whole entry)
Outline: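 Unmodified human TAAR1 stably expressed in CHO cells carrying Galpha16 (RD-HGA16). Cells seeded at 30,000/well in HAM's F-12 with 10% FBS, 400 ug/mL hygromycin and 400 µg/mL geneticin, overnight at 37 °C, 5% CO2. Loaded 1 h at 37 °C with Calcium 3 dye at 1/3 kit strength. Fluorescence read from the bottom at 485/525 nm, 515 cutoff. Basal signal recorded 13 sec before compound addition. Compounds tested at 7–8 concentrations in duplicate. A six-point β-PEA curve was run on each plate.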

[3] = target: T2, Trace amine-associated receptor 1 (Homo sapiens); assay: Agonist activity at human trace amine associated receptor 1 expressed in AV12-664 cells coexpressed with rat […] protein assessed as cAMP accumulation relative to 2-phenylethanamine
[4] = target: T1, Trace amine-associated receptor 1; assay: Agonist activity at human trace amine associated receptor 1 expressed in AV12-664 cells coexpressed with rat GalphaS protein assessed as cAMP accumulation
[5] = target: T2, Trace amine-associated receptor 1 (Homo sapiens); assay: as §1; outline: as §2

Structure (SMILES)	EC50 [1]	Emax [2]	Emax [3]	EC50 [4]	Activity [5]
COc1ccc(OC)c(CCN)c1	2.01 µM	69%	–	–	–
CN(C)CCc1ccccc1Br	3.46 µM	78%	–	–	–
NCCc1cccc(Cl)c1	0.189 µM	105%	–	–	–
NCCc1cccc(F)c1	0.15 µM	93%	–	–	–
COc1ccccc1CCN	0.144 µM	95%	–	–	–
NCCc1cccc(O)c1	1.74 µM	78%	–	–	–
CN(C)CCc1ccccc1F	1.29 µM	75%	–	–	–
CN(C)CCc1cccc(Cl)c1	5.98 µM	62%	–	–	–
NCCc1c(Cl)cccc1Cl	0.051 µM	94%	–	–	–
NCCc1ccccc1F	0.065 µM	91%	–	–	–
NCC(c1ccccc1)c1ccccc1	3.4 µM	70%	–	–	–
NCCc1ccccc1O	0.614 µM	90%	–	–	–
N[C@@H]1C[C@H]1c1ccccc1 (relative stereo)	1.51 µM	72%	–	–	–
NCCc1c(F)cccc1Cl	0.312 µM	94%	–	–	–
NCCc1ccc(C(F)(F)F)cc1	11.6 µM	78%	–	–	–
C[C@@H](CN)c1ccccc1	0.361 µM	97%	–	–	–
NCCc1c(F)cc(O)cc1F	0.767 µM	103%	–	–	–
CNCCc1ccccc1	0.387 µM	69%	93.4%	0.25 µM	–
NCCc1ccccc1I	0.103 µM	109%	–	–	–
C[C@H](N)Cc1ccccc1	–	74%	–	–	–
CNCCc1ccc(F)cc1	1.04 µM	63%	–	–	–
CNCCc1cccc(Br)c1	1.07 µM	71%	–	–	–
NCCc1ccccc1Br	0.057 µM	89%	–	–	–

Structure (SMILES)	EC50 [1]	Emax [2]	Emax [3]	EC50 [4]	Activity [5]
CNCCc1ccccc1Cl	0.16 µM	70%	–	–	–
NCCc1ccccc1 [PHENETHYLAMINE]	0.129 µM	100%	–	–	–
CNCCc1cccc(Cl)c1	0.501 µM	77%	–	–	–
Cc1cccc(CCN)c1	0.638 µM	93%	–	–	–
CN(C)CCc1cccc(F)c1	4.32 µM	78%	–	–	–
CNCCc1ccccc1F	0.117 µM	75%	–	–	–
COc1cc(F)c(CCN)c(F)c1	1.4 µM	90%	–	–	–
Cc1ccc(C)c(CCN)c1	0.377 µM	84%	–	–	–
CN(C)CCc1ccc(F)cc1	19.1 µM	71%	–	–	–
Cc1ccc(CCN)cc1	4.38 µM	96%	–	–	–
COc1cc(OC)c(OC)cc1CCN	–	–	–	–	inactive
CNCCc1ccccc1Br	0.205 µM	93%	–	–	–
COc1cc(CCN)c(OC)cc1C	6.48 µM	36%	–	–	–
CC(C)C(CN)c1ccccc1 (stereo unspecified)	9.95 µM	46%	–	–	–
COc1ccc(CCN)cc1	5.98 µM	106%	–	–	–
NCCc1cccc(C(F)(F)F)c1	3.95 µM	69%	–	–	–
NCCc1ccc(O)cc1 [TYRAMINE]	0.731 µM	91%	–	–	–
COc1cc(CCN)c(OC)cc1Br	7.19 µM	22%	–	–	–
CNCCc1ccc(Br)cc1	6.54 µM	60%	–	–	–
C[C@@H](N)Cc1ccccc1	–	64%	–	–	–
NCCc1ccc([N+](=O)[O-])cc1	167 µM	–	–	–	–
CCc1ccc(CCN)cc1	9.1 µM	86%	–	–	–
NCCc1cccc(Cl)c1Cl	1.16 µM	84%	–	–	–

Structure (SMILES)	EC50 [1]	Emax [2]	Emax [3]	EC50 [4]	Activity [5]
C[C@H](CN)c1ccccc1	0.129 µM	104%	–	–	–
NCCc1ccc(F)cc1	0.74 µM	81%	–	–	–
CN(C)CCc1ccc(Cl)cc1	630 µM	43%	–	–	–
NCCc1ccc(Br)cc1	1.54 µM	98%	–	–	–
CNCCc1ccc(Cl)cc1	7.43 µM	67%	–	–	–
CC(C)(N)Cc1ccccc1 [PHENTERMINE]	5.47 µM	68%	–	–	–
CC(C)(C)c1ccc(CCN)cc1	5110 µM	–	–	–	–
NCC1(c2ccccc2)CC1	5.05 µM	79%	–	–	–
NCCc1cccc(Br)c1	0.398 µM	75%	–	–	–
COc1cc(CCN)c(OC)cc1Cl	3.75 µM	30%	–	–	–
CN(C)CCc1ccccc1	100 µM	–	97.1%	1.49 µM	–
NCCc1ccc2c(c1)OCO2	5.03 µM	63%	–	–	–
NCCc1ccccc1Cl	0.077 µM	72%	–	–	–
CN(C)CCc1ccc(Br)cc1	24.4 µM	40%	–	–	–
NCCc1ccc(Cl)cc1	2.86 µM	104%	–	–	–
CC(C)(CN)c1ccccc1	7.88 µM	70%	–	–	–
CNCCc1cccc(F)c1	0.53 µM	88%	–	–	–
CCc1cc(OC)c(CCN)cc1OC	6.41 µM	32%	–	–	–
NCCc1ccc(Cl)c(Cl)c1	3.43 µM	78%	–	–	–
CN(C)CCc1ccccc1Cl	0.687 µM	79%	–	–	–
CN(C)CCc1cccc(Br)c1	8.3 µM	88%	–	–	–
Cc1ccccc1CCN	0.355 µM	97%	–	–	–
COc1cccc(CCN)c1	1.44 µM	73%	–	–	–
